Compound activity from PubChem.
An excerpt weighted towards active compounds, which were near 4.1% of everything screened.
ROMK mod – modulators of human ROMK potassium channel | AID 1918 | B-score at 10 µM | Tet-inducible ROMK, thallium flux fluorescence; actives lie on both sides | hit rate 2% among 130,000;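 active = signal ratio slope over the read window, or its plate-corrected B-score, at least 3 SD from the plate mean, either direction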;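 also: B-score of the F/F0 ratio slope over 7 to 12 s after thallium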
KCC2 mod – KCC2 (human) Cl- transport modulation; Q9H2X9; hit rate 2.2% among 190,000; B-score of Tl+ flux slope (higher = more flux/activation; lower = inhibition) at 10 µM; KCC2 cells, thallium flux FluoZin-2 fluorescence; AID 1456;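 active = thallium flux slope and its plate-corrected score both differing from the plate sample mean at a set confidence after two filtering rounds, in either direction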;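 also: slope of fluorescence scaled to starting intensity during 10 to 20 s after thallium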
Dynein cargo inh – blocks dynein driven cargo transport along microtubules. 3617.4 mouse cells, GR-EGFP nuclear translocation imaging; test concentration mostly 20 µM; stimulated with dexamethasone, 1 µM; hits give low values. z-score, hits read low. hit rate 0.47% among 220,000. AID 1381;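 active = plate z-score of nuclear minus cytoplasmic receptor signal below a set negative limit, without overly bright fluorescence or cell loss, cut at about -3.5 in these data, passing the limit was not always enough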;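 also: z-score of nuclear minus cytoplasmic ring GR-EGFP intensity difference per well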
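Also added – dexamethasone, 1.0 µM final · Buffer or medium – tet-free, stripped-serum medium · Schedule – induction 48 h, compound 1 h, agonist 30 min · Detection – formaldehyde fixation, Hoechst nuclear stain, 10x automated fluorescence imaging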
Autophagy mod – autophagy modulation, high-content screen; MEF GFP-LC3 puncta imaging; test concentration mostly 10 µM; calls only at 10 µM (by protocol); hit rate 0.98% among 190,000;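 active = percentage of spot-positive cells more than 3 SD above its plate mean, without a fluorescence outlier flag or 80% toxicity; inconclusive = no clear call, values can overlap the other calls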
Redox H2O2 prof – compounds producing H2O2 with reducing agent – biochemical, NIH compound library profiling, artefact control for MLSCN library redox annotation, primary screen; DTT-dependent redox cycling H2O2, phenol red/HRP absorbance; 100% = 100 µM peroxide control, 0% = buffer; hit rate 0.03% among 200,000; activation, % at 10 µM; AID 878;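 active = activation of at least 50% relative to the plate's high and low controls in the primary single-dose screen; inactive = activation below 50%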;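 also: compound incubated with DTT at 0.8 mM final as the reducing agent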
Dynein inh conf – dynein cargo transport inhibition, confirmation; hit rate 69% among 1,000; 3617.4 GR-EGFP nuclear translocation imaging, dexamethasone-induced; AID 463116; calls only at 20 µM; shares compounds with Dynein cargo inh;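 active = inhibition of receptor movement into the nucleus at or above a set limit in both runs, with normal cell brightness and cell count; inconclusive = limit reached in only one run, brightness and count normal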;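 also: dexamethasone at 1 µM final in well for 30 min; nuclear minus cytoplasmic GR-EGFP mean intensity difference in channel 2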
Large screens that a line does not name were inactive (follow-up assays come after a bar, where shown).

O=c1[nH]c2ccccc2c(O)c1-c1ccccc1[N+](=O)[O-]	none
CS(=O)(=O)c1cc([N+](=O)[O-])c(Sc2nc3ccccc3[nH]2)c([N+](=O)[O-])c1	Dynein cargo inh -3.6 | Dynein inh conf active
O=C(Oc1ccccc1C(=O)Nc1ccccc1)c1ccc(Br)c([N+](=O)[O-])c1	Dynein cargo inh -3.9 (no result: ROMK mod) | Dynein inh conf inactive
Cc1ccccc1NC(=O)C(Cl)=C(Cl)Cl	Dynein cargo inh -3.8 | Dynein inh conf active
N#CCN1CCC2(O)CCCCC2C1c1ccc2c(c1)OCO2 (stereo unspecified)	none (no result: ROMK mod, Autophagy mod, Redox H2O2 prof)
O=c1c(Cl)c(Cl)cnn1Cc1nnc(-c2ccccc2Br)o1	Dynein cargo inh -5.6 | Dynein inh conf active
CC(NC(=O)C1(c2cccs2)CCOCC1)c1ccccc1 (stereo unspecified)	none (no result: ROMK mod)
CCC1Oc2ccc(C)cc2N(CC(=O)NCc2ccco2)C1=O (stereo unspecified)	none
CCCNC(=O)c1ccc2snnc2c1	none
O=C1NN(c2ccc(F)cc2)C(=O)/C1=C\C=C\c1ccco1	none (no result: ROMK mod)
O=C1CN(C(=O)Cn2ncc(Cl)c(Cl)c2=O)c2ccccc2N1	Dynein cargo inh -6.8 | Dynein inh conf active
CCN1C/C(=C/c2cccc([N+](=O)[O-])c2)C(=O)/C(=C/c2cccc([N+](=O)[O-])c2)C1	Dynein cargo inh -4 | Dynein inh conf active
CC(C)(C)C(=O)Cn1ncc(Cl)c(Cl)c1=O	Dynein cargo inh -6.1, Autophagy mod active | Dynein inh conf active
COC(C/C=C/C(=O)COCc1ccccc1)OC	Dynein cargo inh -5.7 (no result: ROMK mod, Autophagy mod, Redox H2O2 prof) | Dynein inh conf active
CCOc1ccccc1Nc1nnc(C)c(=O)[nH]1	none (no result: KCC2 mod)
Cc1ccc(C(=O)/C=C\C(=O)c2ccc(C)cc2)cc1	Dynein cargo inh -7.2, Autophagy mod active | Dynein inh conf active
CC(C)(C)CC(=O)O/N=C(\N)c1ccncc1	none
CC1=CC(=Nc2c(C)n(C)n(-c3ccccc3)c2=O)C=CC1=O	Dynein cargo inh -3.7 (no result: Autophagy mod, Redox H2O2 prof) | Dynein inh conf active
COc1ccc(NC(=O)CSc2nc3ccccc3c(=O)n2Cc2cccs2)c(OC)c1	none
O=[N+]([O-])c1ccc(-n2nnnc2-c2ccccc2)c([N+](=O)[O-])c1	Dynein cargo inh -6.6 | Dynein inh conf active
CN(C)CCNCCCOc1ccccc1-c1ccccc1	none
Cc1onc(-c2c(F)cccc2Cl)c1C(=O)OCC(=O)c1c[nH]c2ccccc12	none (no result: ROMK mod, Autophagy mod, Redox H2O2 prof)
N#Cc1ccc(OCC(=O)OCC(=O)Nc2cc(C(F)(F)F)ccc2N2CCOCC2)cc1	none (no result: ROMK mod)
O=C1CSC(=S)N1Cc1cccnc1	Dynein cargo inh -4.6 (no result: ROMK mod) | Dynein inh conf inactive
COc1ccccc1C(=O)N1CCN(Cc2cn[nH]c2-c2ccc(F)cc2F)CC1	none (no result: KCC2 mod)
Cc1ccc(NC(=O)COC(=O)Cc2ccsc2)cc1S(=O)(=O)N1CCOCC1	none
Cc1ccc(S(=O)(=O)Nc2cccc3ncccc23)cc1	none (no result: Autophagy mod, Redox H2O2 prof)
CCc1cc2ccc(C)cc2nc1SCC(=O)N1CCN(C(=O)c2ccco2)CC1	none (no result: KCC2 mod)
CCCc1nc2oc3c(Cl)ncnc3c2c2c1CCCC2	Dynein cargo inh -5.5 (no result: ROMK mod, Autophagy mod, Redox H2O2 prof) | Dynein inh conf inconclusive
O=C(Cn1c(=O)oc2cc(S(=O)(=O)NCc3ccccc3)ccc21)N1CCCC1	Dynein cargo inh -5.2 (no result: Autophagy mod, Redox H2O2 prof) | Dynein inh conf inactive
c1ccc(C2=NN(c3ccccc3)CC2)cc1	none (no result: ROMK mod, Autophagy mod, Redox H2O2 prof)
CCOc1cccc(C(=O)NC(=S)Nc2cccnc2)c1	none
CCc1ccc(/C=C(/C#N)C(N)=S)s1	none
CCCCCCC(=O)N(O)C1CC(=O)N(c2ccc(F)cc2)C1=O (stereo unspecified)	Dynein cargo inh -4.7 (no result: Autophagy mod, Redox H2O2 prof) | Dynein inh conf active
Cc1nn(-c2ccccc2)c2c1C(c1ccc([N+](=O)[O-])cc1)N1C(=N2)C(=O)Nc2ccccc21 (stereo unspecified)	none (no result: ROMK mod)
O=C(CCCO)N/N=C/c1ccccc1[N+](=O)[O-]	none
CN(C)S(=O)(=O)c1ccc(C(=O)Nc2nnc(-c3cccs3)o2)cc1	none
COc1cc(NC(=O)c2ccc(F)cc2)c(OC)cc1Cl	none
COc1ccc(C(=O)NN)cc1	none (no result: ROMK mod, Autophagy mod, Redox H2O2 prof)
COc1cccc(-n2nc(C#N)c(Cl)cc2=O)c1	Dynein cargo inh -6.2, Autophagy mod active (no result: KCC2 mod) | Dynein inh conf active
CCCC(=O)OCCNc1cc(SCCC(=O)OC)c2nonc2c1[N+](=O)[O-]	Dynein cargo inh -4.5 (no result: ROMK mod) | Dynein inh conf active
CCc1ccc(/C=C/C(=O)c2c(C)cc(C)[nH]c2=O)cc1	Dynein cargo inh -4 (no result: ROMK mod, KCC2 mod) | Dynein inh conf active
COc1cc(C(Nc2ccccn2)c2ccc3ccc(C)nc3c2O)cc(OC)c1O (stereo unspecified)	Dynein cargo inh -3.6 (no result: ROMK mod) | Dynein inh conf active
COC(=O)c1ccc2c(c1)C(C)(C)C(/C=C/c1ccc(O)cc1)=[N+]2C	Dynein cargo inh -3.6 (no result: ROMK mod) | Dynein inh conf inconclusive
CN(C)CCCOC(=O)c1sc2ccccc2c1Cl	none (no result: ROMK mod)
Cc1cc(C2=CC(C)(c3cc(C)oc3C)Nc3nc(C(F)(F)F)nn32)c(C)o1 (stereo unspecified)	Dynein cargo inh -6.1 (no result: ROMK mod) | Dynein inh conf active
CC(C)c1ccc(CN2CCN(C(=O)CCl)CC2)cc1	Dynein cargo inh -5.9 | Dynein inh conf active
COC(=O)c1cc(NC(=O)c2cccc(Cl)c2)c(=O)oc1/C=C/Nc1cc(C)cc(C)c1	ROMK mod -5.8, Autophagy mod active | Dynein inh conf active
Cc1cccc2[nH]c3c(N4CC=C(c5ccc(F)cc5)CC4)ncnc3c12	none (no result: Autophagy mod, Redox H2O2 prof)
CCOc1ccccc1N1C(=O)CC(Sc2n[nH]c(-c3ccccc3)n2)C1=O (stereo unspecified)	Dynein cargo inh -4.1 | Dynein inh conf active
NC(=O)/C=C/C(=O)Nc1ccc(Cl)cc1	Dynein cargo inh -3.7 | Dynein inh conf inactive
Cc1ccc(N(CCC#N)C(=O)CCl)cc1C	Dynein cargo inh -4.4 | Dynein inh conf active
Nc1nc(SCC(=O)Nc2ccc(Cl)c(S(=O)(=O)N3CCOCC3)c2)n[nH]1	none (no result: ROMK mod, KCC2 mod, Autophagy mod, Redox H2O2 prof)
CCOC(=O)c1c(-c2ccc(C)o2)csc1NC(=O)CSc1nncs1	Dynein cargo inh -4 | Dynein inh conf inactive
CC1=CC(=O)C(C(C)C)=CC1=NC(=O)c1ccc(C)cc1	Dynein cargo inh -4.9 | Dynein inh conf inconclusive
O=c1cc(O)c2c(=O)n(-c3ccccc3)c3c(c2o1)CCCCC3	none
Cc1sc2ncnc(SCC(=O)NC(C)C(C)C)c2c1C (stereo unspecified)	none
Cc1nc([N+](=O)[O-])c(Br)n1CC(=O)c1ccc2ccccc2c1	Dynein cargo inh -4.3 | Dynein inh conf active
Cc1cccc(NC(=S)NNC(=O)c2ccc(O)cc2O)c1C	none
Nc1ccc(N2CCCCCC2)cc1	Dynein cargo inh -4.3 (no result: KCC2 mod) | Dynein inh conf inconclusive
O=[N+]([O-])c1ccccc1N(CC1CO1)S(=O)(=O)c1ccccc1 (stereo unspecified)	none
CC(NCC(O)COCCC12CC3CC(CC(C3)C1)C2)c1ccccc1 (stereo unspecified)	Dynein cargo inh -5.2 | Dynein inh conf inactive
Cc1nc([N+](=O)[O-])c(Br)n1CC(=O)c1ccccc1	Dynein cargo inh -5.3 (no result: KCC2 mod) | Dynein inh conf active
